This is a sample that favours compounds with a hit; in the whole collection about 2.1% have one here.
L929 necroptosis: blocks zVAD induced death of L929 cells; hit rate 0.38% among 220,000; L929 zVAD necroptosis rescue, ATP luminescence, 24 h; with zVAD 60 µM; AID 1377; viability rescue, % at 10 µM;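 active = activation, scaled between plate controls, above about 75%, limit read from the data; inactive = activation under that limit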
STAT1 inh: reduces IFN-gamma driven STAT1 reporter signal | NIH 3T3 STAT1-luciferase reporter, luminescence | inhibition, % at 5.5 µM | hit rate 0.35% among 200,000;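 active = inhibition above a set limit, the mean inhibition across all tested compounds plus 3 SD, cut at about 34% in these data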
STAT3 inh-1: reduces IL-6 driven STAT3 reporter signal; hit rate 0.89% among 190,000; U3A cells, IL-6 STAT3-luciferase reporter, luminescence; host cell line lacks STAT1; inhibition, % at 5.5 µM;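 active = inhibition above the mean inhibition across all screened compounds plus 3 SD, cut at about 44% in these data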
STAT3 activator: activators of IL-6 induced STAT3 signaling; activation (% of control), % at 5.6 µM; U3A cells, IL-6 STAT3-luciferase reporter, luminescence; 100% = signal with IL-6 EC80 alone; hit rate 0.91% among 190,000;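 active = activation above the screen-wide mean of compound activation plus 3 SD, cut at about 130% in these data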
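Detection: reporter luminescence signal / Assay system: STAT1-lacking human U3A cells, STAT3 luciferase reporter / Incubation: compound pre-incubation 1 h before IL-6, then 6 h stimulation at 37 °C / Control set: IL-6-only high control / Read-out: % activation relative to IL-6 control / Probe or stimulus: Interleukin-6, 33 ng/mL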
TNF necrop inh: inhibitors of TNF-alpha induced necroptosis in Jurkat FADD-/- cells; Jurkat FADD-/- TNF necroptosis rescue, ATP luminescence, 24 h; 0 = TNF only, 100 = no-TNF cells; activation (protection from cell death), % at 10 µM; hit rate 0.068% among 220,000;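 active = activation, meaning protection from cell death, of at least 50% relative to plate controls; inactive = activation below 50%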;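 note: necroptosis triggered by 40 ng/mL TNF-alpha added together with compound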
STAT3 inh-2: STAT3 inhibition, confirmation assay; U3A cells, IL-6 STAT3 luciferase reporter, luminescence; cell line lacks STAT1; hit rate 45% among 1,200; inhibition, % at 5.7 µM; AID 1265; shares compounds with STAT3 inh-1;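 active = inhibition above the hit cutoff computed for the primary STAT3 screen, cut at about 44% in these data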
NFkB inh STAT3ct: counter-screen for STAT3 inhibitors: NF-kappaB inhibition; shares compounds with STAT3 inh-1; HEK293T NF-kB luciferase reporter, TNF-alpha induced; inhibition, % at 5.7 µM; hit rate 36% among 1,200; AID 1308;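 active = inhibition above the mean of solvent-only control wells plus 3 SD, cutoff set per campaign, cut at about 13% in these data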
STAT1 inh 2: counter-screen for STAT3 inhibitors: STAT1 inhibition. shares compounds with STAT3 inh-1. NIH 3T3 STAT1-luciferase reporter, IFN-gamma induced, luminescence. inhibition, % at 5.7 µM. hit rate 27% among 1,200;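 active = inhibition above the mean plus 3 SD of solvent-only control wells, limit set per screening run, cut at about 16% in these data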
Each line names hits and unclear results; the compound was inactive in the other large screens (follow-up assays come after a bar, where shown).

COc1ccc(N(C)S(=O)(=O)c2cccc(C(=O)OCC(=O)Nc3sc4c(c3C#N)CCCCC4)c2)cc1	none
COc1cccc(-c2cc(C(=O)Nc3cc(C)n(Cc4ccc(Cl)cc4)n3)no2)c1	STAT3 inh-1 55.0 | STAT3 inh-2 69.8 | NFkB inh STAT3ct 19.9 | STAT1 inh 2 inactive
CC(=O)c1coc2c1cc(O)c1ccccc12	none
Cc1ccc(NC(=O)Nc2cnccn2)cc1C	none (no result: STAT1 inh, STAT3 inh-1, STAT3 activator)
CCOc1ccc2[nH]c3c(N4CCN(c5ccccn5)CC4)ncnc3c2c1	none
Cc1ccc(S(=O)(=O)N(CC(=O)Nc2cccc(N(C)S(C)(=O)=O)c2)c2ccc(Cl)c(Cl)c2)cc1	none
NC(=O)c1ccccc1N/C=C/C(=O)c1ccc(Cl)cc1	STAT3 inh-1 60 | STAT3 inh-2 inactive | NFkB inh STAT3ct inactive | STAT1 inh 2 inactive
C[C@H]1O[C@@H](O[C@H]2[C@@H](O)C[C@H](O[C@H]3[C@@H](O)C[C@H](O[C@H]4CC[C@@]5(C)[C@H](CC[C@@H]6[C@@H]5C[C@@H](O)[C@]5(C)[C@@H](C7=CC(=O)OC7)CC[C@]65O)C4)O[C@@H]3C)O[C@@H]2C)C[C@H](O)[C@@H]1O	STAT3 inh-1 87 | STAT3 inh-2 82 | NFkB inh STAT3ct inactive | STAT1 inh 2 inactive
Cc1ccc(Cl)cc1N1CCN(C(=O)CSc2nnc3n2C(C)(C)Cc2ccccc2-3)CC1	STAT3 inh-1 81 | STAT3 inh-2 72 | NFkB inh STAT3ct 15 | STAT1 inh 2 17
O=C(OCCN1C(=O)c2cccc3c(N4CCOCC4)ccc(c23)C1=O)c1ccccc1Cl	STAT3 inh-1 44.4 | STAT3 inh-2 47.0 | NFkB inh STAT3ct 16.3 | STAT1 inh 2 inactive
O=C1C=C(NC2=CC3OC(c4ccccc4)OCC3OC2=O)CCC1 (centres undefined)	STAT3 inh-1 51.2 | STAT3 inh-2 inactive | NFkB inh STAT3ct 20.7 | STAT1 inh 2 17.8
O=C(c1ccccc1)c1cnc(-c2ccc(Cl)cc2)s1	STAT3 inh-1 47.9 | STAT3 inh-2 inactive | NFkB inh STAT3ct inactive | STAT1 inh 2 inactive
Cc1cc2ncc(-c3ncc(C(F)(F)F)cc3Cl)cn2n1	STAT3 inh-1 64.5 | STAT3 inh-2 inactive | NFkB inh STAT3ct inactive | STAT1 inh 2 inactive
CC(=O)NC1C(=O)N(CCc2ccccc2)c2ccccc21 (centres undefined)	none
C=CC[n+]1c(-c2ccc(C)cc2)csc1Nc1ccc(NC(C)=O)cc1	STAT3 inh-1 63 | STAT3 inh-2 52 | NFkB inh STAT3ct 18 | STAT1 inh 2 inactive
Cc1cc(/C=N/O)c(C)n1-c1cccc(Cl)c1	none
Cc1occc1C(=O)Nc1cc(=O)n(C)c(=O)n1C	none (no result: L929 necroptosis)
COc1ccc(/C=N/N2C(=O)c3ccccc3C2=O)cc1	none
COC(=O)c1ccc(-c2nc3cc(Cl)c(N)cc3s2)cc1	STAT3 inh-1 87 | STAT3 inh-2 69 | NFkB inh STAT3ct 31 | STAT1 inh 2 inactive
CCOC(=O)c1sc2nc(CC(=O)OC)nc(NCc3ccc(Cl)cc3)c2c1C	STAT3 inh-1 44 | STAT3 inh-2 50 | NFkB inh STAT3ct inactive | STAT1 inh 2 inactive
COc1ccc(NC(=O)Nc2cccc(OC)c2)cc1	none
COc1ccccc1-c1nnc(SC)n1C	none
Cc1cc(NC(=O)c2cc(-c3ccco3)on2)nn1Cc1ccc(Cl)cc1	STAT3 inh-1 63.4 | STAT3 inh-2 57.8 | NFkB inh STAT3ct 13.3 | STAT1 inh 2 inactive
c1ccc(-c2cnc(-c3ccccc3)nc2)cc1	STAT3 inh-1 54 | STAT3 inh-2 inactive | NFkB inh STAT3ct inactive | STAT1 inh 2 inactive
CCOc1cc(S(=O)(=O)NCc2ccncc2)ccc1Cl	STAT3 inh-1 84 | STAT3 inh-2 85 | NFkB inh STAT3ct 34 | STAT1 inh 2 27
C=CCN(CC=C)C(=O)c1ccc(OC2CCN(S(=O)(=O)N(C)C)CC2)cc1	none
CCOC(=O)N1CCN(C(=O)C2CCCN(Cc3nc(-c4ccc(Cl)cc4)oc3C)C2)CC1 (centres undefined)	STAT3 inh-1 74 | STAT3 inh-2 60 | NFkB inh STAT3ct 23 | STAT1 inh 2 inactive
Cc1ccc(OCC(=O)Nc2ccc(N(C)C)cc2)cc1	none
COc1ccc(CCNc2c(C)c(C)nc3ncnn23)cc1	STAT3 inh-1 82 | STAT3 inh-2 85 | NFkB inh STAT3ct 32 | STAT1 inh 2 26
CCOC(=O)C(=CNc1ccc(C(F)(F)F)cc1)C(=O)OCC	none (no result: STAT1 inh, STAT3 inh-1, STAT3 activator)
Cc1cc(C=C2C(=O)c3ccccc3C2=O)c(C)n1-c1ccc(C(=O)O)cc1	none
CN(C)c1nc(OCCOC(=O)COc2ccc(Cl)cc2Cl)nc(N(C)C)n1	none
Nn1c(-c2ccccc2Cl)nnc1-c1ccccc1Cl	none (no result: L929 necroptosis)
O=C1NC(=Nc2ccccc2)c2c1cccc2[N+](=O)[O-]	none
CC(C)C(=O)Nc1ccc(NC(=O)c2ccccn2)cn1	STAT3 inh-1 53 | STAT3 inh-2 inactive | NFkB inh STAT3ct inactive | STAT1 inh 2 inactive
O=C(Cn1cnc2ccccc2c1=O)c1cccs1	none
O=C(O)/C=C/c1cnn(-c2ccccc2)c1	STAT3 inh-1 45.0 | STAT3 inh-2 inactive | NFkB inh STAT3ct inactive | STAT1 inh 2 inactive
O=C(Nc1nc(-c2ccccc2)cs1)c1ccc(N2CCOCC2)c([N+](=O)[O-])c1	STAT3 inh-1 72 | STAT3 inh-2 77 | NFkB inh STAT3ct 23 | STAT1 inh 2 16
COCCSc1nnc(NC(=O)c2ccc(NC(=O)C(C)C)cc2)s1	none
COC(=O)CSc1cc(C)nc2ccc(OC)cc12	none
Oc1nc(Nc2ccccc2)sc1/C=C1\C=Nc2ccccc21	none (no result: STAT1 inh, STAT3 inh-1, STAT3 activator)
CCOC(=O)COc1ccc(S(=O)(=O)NCc2ccncc2)cc1	STAT3 inh-1 70 | STAT3 inh-2 55 | NFkB inh STAT3ct inactive | STAT1 inh 2 23
C=CCOC(=O)CCP(=O)(CCC(=O)OCC=C)c1ccccc1	none
O=C(Oc1ccc2ccccc2c1)c1ccco1	none
COc1cccc(N2CCN(c3c4c(nc5ncnn35)CCC4)CC2)c1	STAT3 inh-1 56 | STAT3 inh-2 43 | NFkB inh STAT3ct inactive | STAT1 inh 2 17
COc1cccc(/C=N/Nc2nccnc2Cl)c1O	STAT3 inh-1 83 | STAT3 inh-2 inactive | NFkB inh STAT3ct 24 | STAT1 inh 2 inactive
CCN(CC)C(=O)C1CCN(S(=O)(=O)c2ccc3oc4ccccc4c3c2)CC1	STAT3 inh-1 45 | STAT3 inh-2 inactive | NFkB inh STAT3ct inactive | STAT1 inh 2 inactive
Cc1ccc(CC(=O)Nc2cccnc2)cc1	none
COc1ccccc1C(=O)NCc1ccc(-c2nc3ccccc3s2)cc1	STAT3 inh-1 51 | STAT3 inh-2 inactive | NFkB inh STAT3ct inactive | STAT1 inh 2 inactive
Cc1ccc(C)c(C(=O)COC(=O)c2cccc(N3C(=O)c4c(C)nc5ccccc5c4C3=O)c2)c1	STAT3 inh-1 50 | STAT3 inh-2 45 | NFkB inh STAT3ct 29 | STAT1 inh 2 44
Cc1nc(NCCNC(=O)c2ccco2)c2c(C)c(C)sc2n1	none
CC1CC(C)(C)Nc2ccc(OC(=O)c3ccco3)cc21 (centres undefined)	STAT3 inh-1 61.9 | STAT3 inh-2 inactive | NFkB inh STAT3ct 24.8 | STAT1 inh 2 inactive
O=C(c1ccccc1)c1cnc(Nc2ccc(Cl)c(Cl)c2)s1	none
Cc1nn(C)c(C)c1CN(C)S(=O)(=O)c1ccc2ccccc2c1	STAT3 inh-1 78.5 | STAT3 inh-2 80.1 | NFkB inh STAT3ct 29.7 | STAT1 inh 2 24.3
